Data set [1] concerns the target Cyclin-dependent kinase 1 (Homo sapiens) (UniProt P06493). Briefly: Decrease of cdc2 protein phosphorylation at Tyr15 in human HeLa cells at 10 to 100 nM after 24 to 48 hrs by Western blot analysis. In kind it is cell-based. Put shortly: (§1)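 HeLa cultures treated 24 or 48 h, washed in cold PBS, lysed 30 min at 0 °C, clarified at 15000g. 20 μg protein run on 7.5−15% gradient SDS-PAGE and blotted to PVDF. Primary antibodies 2 h at room temperature, peroxidase secondary 60 min, ECL detection. Membranes stripped and reprobed for β-actin as loading control.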
In general terms: A western blot detects proteins with antibodies after separation by electrophoresis.

Data set [2] concerns Jurkat. In words: Cell cycle arrest in human Jurkat cells assessed as reduction in S phase up to 60 nM after 24 hrs by propidium iodide staining-based flow cytometric analysis relative to control. The data set is classed as functional. Put shortly: (§2)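 Jurkat cells treated for 24 h, fixed, PI-labelled and analysed by flow cytometry for cell-cycle phase distribution. Mean of three independent experiments.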

The subject of data set [3] is PBL. In words: Cytotoxicity against resting phase of human PBL assessed as growth inhibition after 72 hrs by MTT assay. In kind it is cell-based. Put shortly: (§3)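 Human PBL from healthy donors were isolated on a density gradient, washed, and held overnight in RPMI-1640 with 10% FBS. For proliferating cultures, nonadherent cells were resuspended at 5 × 10⁵ cells/mL with 2.5 μg/mL PHA; resting PBL received no PHA. Cells were exposed to varying compound concentrations, and viability was read by MTT after 72 h. IC50 is the concentration reducing growth by 50%, as the mean of three independent experiments.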

Data set [4] concerns PBL. Briefly: Cytotoxicity against PHA-stimulated human PBL assessed as growth inhibition after 72 hrs by MTT assay. In kind it is cell-based. The method, boiled down: as §3
Background: Tetrazolium assays rely on reduction of a dye to a coloured formazan, in cell work by metabolically active cells.

Data set [5] concerns HeLa. In words: Induction of apoptosis in human HeLa cells assessed as caspase-3 cleavage at 10 to 100 nM after 24 to 48 hrs by Western blot analysis. The data set is classed as functional, cell-based. The method, boiled down: as §1
In data set [6] the test system is HeLa. Briefly: Induction of apoptosis in human HeLa cells assessed as PARP cleavage at 10 nM after 24 hrs by Western blot analysis. The data set is classed as functional, cell-based. Put shortly:
as §1

The nature of data set [7]: Selectivity ratio of IC50 for HUVEC to IC50 for human CEM/0 cells. The data set is classed as ADME, cell-based. The conditions noted are these: HUVEC and CEM/0 cells, read-out: Ratio IC50.
The test system of data set [8] is Jurkat. Briefly: Cell cycle arrest in human Jurkat cells assessed as accumulation at G2/M phase after 24 hrs by propidium iodide staining-based flow cytometric analysis. In kind it is functional. Put shortly:
as §2

The test system of data set [9] is HeLa. In words: Induction of apoptosis in human HeLa cells after 24 to 48 hrs by annexin-V-FITC/propidium iodide staining-based flow cytometric analysis. The data set is classed as functional, cell-based. The method, boiled down:
(§4)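 HeLa cells treated 24 or 48 h, stained with annexin-V-FITC and PI, analysed by flow cytometry. Excitation 488 nm; emission 525 nm for FITC, 585 nm for PI. Gating separates live, early apoptotic, late apoptotic and necrotic cells. Mean of three independent experiments.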
In general terms: In flow cytometry, cells or beads pass a laser one at a time.

For another data set, the system named is L1210. Briefly: Cytotoxicity against mouse L1210 cells assessed as growth inhibition after 48 hrs by coulter counting analysis. The data set is classed as functional, cell-based. The settings on record: L1210, 48 h. Put shortly: (§5)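 Cells suspended at (3−5) × 10⁵ cells/mL and mixed 1:1 with compound dilutions. Incubated 48 h at 37 °C, counted with a Coulter counter. IC₅₀ = concentration inhibiting proliferation by 50%. Mean of at least three independent experiments.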

Data set [10] can be described thus: Cytotoxicity against human Molt4/C8 cells assessed as growth inhibition after 48 hrs by coulter counting analysis. In kind it is functional, cell-based. The conditions noted are these: MOLT-4, 48 h. Put shortly:
as §5

A further data set addresses Tubulin (Homo sapiens) (UniProt P68371+Q9H4B7+P0DPH7+P68366+Q13509+Q71U36+P04350+Q3ZCM7+P07437+P68363+Q9BQE3+Q6PEY2+Q13885+Q9BVA1+Q9BUF5). In words: Displacement of [3H]-colchicine from tubulin (unknown origin) at 1 uM after 10 mins relative to control. The data set is classed as protein-complex assay.
The test system of data set [11] is HeLa. Briefly: Induction of DNA damage in human HeLa cells assessed as upregulation of gamma-H2A.X protein expression at 100 nM after 24 hrs by Western blot analysis. The data set is classed as functional, cell-based. Put shortly:
as §1

Data set [12] is described as follows: Cytotoxicity against human CEM/0 cells assessed as growth inhibition after 48 hrs by coulter counting analysis. The data set is classed as functional, cell-based. The conditions noted are these: CCRF-CEM.
Data set [13] has as its system HeLa. In words: Downregulation of Xiap protein expression in human HeLa cells at 10 to 100 nM after 24 to 48 hrs by Western blot analysis. In kind it is functional, cell-based. Put shortly: as §1
Data set [14] is described as follows: Selectivity ratio of IC50 for HUVEC to IC50 for mouse L1210 cells. In kind it is ADME, cell-based. The conditions noted are these: HUVEC and L1210 cells, read-out: Ratio IC50.
The target in data set [15] is T1, M-phase inducer phosphatase 3 (Homo sapiens) (UniProt P30307).
T1 sequence (whole entry): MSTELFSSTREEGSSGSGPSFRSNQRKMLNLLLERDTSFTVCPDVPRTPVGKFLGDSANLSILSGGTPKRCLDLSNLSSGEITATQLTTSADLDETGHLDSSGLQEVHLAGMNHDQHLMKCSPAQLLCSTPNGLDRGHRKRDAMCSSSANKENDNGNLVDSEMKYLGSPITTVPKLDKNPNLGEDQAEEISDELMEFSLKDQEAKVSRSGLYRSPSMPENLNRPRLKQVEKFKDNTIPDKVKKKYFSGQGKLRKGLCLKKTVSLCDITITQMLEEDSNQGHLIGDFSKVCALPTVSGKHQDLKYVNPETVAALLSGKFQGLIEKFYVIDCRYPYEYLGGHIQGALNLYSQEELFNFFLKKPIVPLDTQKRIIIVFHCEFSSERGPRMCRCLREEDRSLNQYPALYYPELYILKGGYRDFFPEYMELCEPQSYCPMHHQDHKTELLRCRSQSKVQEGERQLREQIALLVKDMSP
In words: Increase of cdc25c phosphorylation at Ser216 in human HeLa cells at 10 to 100 nM after 24 hrs by Western blot analysis. In kind it is cell-based. Put shortly: as §1

For data set [16], the system named is HeLa. Briefly: Cell cycle arrest in human HeLa cells assessed as reduction in S phase up to 60 nM after 24 hrs by propidium iodide staining-based flow cytometric analysis. In kind it is functional. The method, boiled down:
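HeLa cells (5 × 10⁵) treated for 24 h. Harvested, fixed in 70% ethanol chilled to 0 °C, then suspended in RNase with 0.1% Triton X-100. DNA stained with PI, analysed by flow cytometry as DNA-content histograms. Mean of three independent experiments.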

Data set [17] has as its system HeLa. In words: Downregulation of cdc25c protein expression in human HeLa cells at 10 to 100 nM after 24 to 48 hrs by Western blot analysis. The data set is classed as functional, cell-based. Put shortly: as §1
A short description of data set [18]: Selectivity ratio of IC50 for HUVEC to IC50 for human HeLa cells. The conditions noted are these: HUVEC and HeLa cells, read-out: Ratio IC50. In kind it is ADME, cell-based.
Data set [19] relates to HeLa. Briefly: Induction of mitochondrial membrane depolarization in human HeLa cells after 24 to 48 hrs by JC-1 staining-based fluorescence assay. In kind it is functional, cell-based. Put shortly: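 HeLa cells treated 24 or 48 h, then stained with JC-1. Cells with depolarised mitochondria quantified by flow cytometry. Mean of three independent experiments.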
In data set [20] the test system is HeLa. In words: Induction of apoptosis in human HeLa cells at 15 nM after 24 to 48 hrs by annexin-V-FITC/propidium iodide staining-based flow cytometric analysis. In kind it is functional, cell-based. The method, boiled down:
as §4

For data set [21], the system named is HeLa. Briefly: Induction of DNA damage in human HeLa cells assessed as upregulation of gamma-H2A.X protein expression at 10 nM after 48 hrs by Western blot analysis. In kind it is functional, cell-based. Put shortly: as §1

Calls of active or inactive are those of the source. No cut-off for these calls is given here.

The IC50 is the concentration that gives 50% inhibition. A word on the inhibition: it is the share of the control response that was lost under treatment. A high value points to a strong effect.

Cyclin-dependent kinase 1 (Homo sapiens), sequence (P06493 whole entry, looked up): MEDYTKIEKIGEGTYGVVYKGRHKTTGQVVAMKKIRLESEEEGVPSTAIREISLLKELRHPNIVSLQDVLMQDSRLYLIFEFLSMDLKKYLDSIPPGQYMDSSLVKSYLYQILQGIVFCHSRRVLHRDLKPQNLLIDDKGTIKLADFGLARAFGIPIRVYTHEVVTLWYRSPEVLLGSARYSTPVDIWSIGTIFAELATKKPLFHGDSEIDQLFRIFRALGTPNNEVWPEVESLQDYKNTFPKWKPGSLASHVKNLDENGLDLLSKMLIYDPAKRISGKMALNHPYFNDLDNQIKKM

`COc1cc(C(=O)c2cc3cc(N)cc(OC)c3s2)cc(OC)c1OC`: the result (in [1]; in the data set on Jurkat [2]; in the data set with HeLa [5]; in the data set with HeLa [6]; in the data set on HeLa [11]; in the data set with HeLa [13]) was Active. The outcome (in [15]; with HeLa [16]; in the data set on HeLa [17]; in the data set with HeLa [20]; in the data set on HeLa [21]) was Active. Besides, the IC50 in the data set with PBL [3] is 24700 nM; in the data set with PBL [4] it was 20600 nM; with L1210 it was 5 nM; in data set [10], 2.6 nM; in data set [12] it was 4.1 nM. Further, the selectivity ratio in data set [7], in data set [14] and in data set [18] was 460 each time. For the same compound, the Activity entry with Jurkat [8], in the data set on HeLa [9] and in the data set with HeLa [19] was “Dose-dependent effect” each time. Further, the inhibition on Tubulin (Homo sapiens) stood at 89%.

The values are drawn from ChEMBL document CHEMBL3098049, “Concise synthesis and biological evaluation of 2-Aroyl-5-amino benzo[b]thiophene derivatives as a novel class of potent antimitotic agents” (J Med Chem, 2013).
